NR2E3 ag-1 = activates human photoreceptor nuclear receptor NR2E3. Q9Y5X4. GST-NR2E3/biotin-RetCOR TR-FRET, 1536-well. inhibition of corepressor binding, % at 4.78 µM. hit rate 0.12% among 320,000. AID 2300;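 active means percent inhibition above the cutoff of mean plus 3 SD of all tested compounds, set per screening campaign, cut at about 20% in these data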;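 further: 0% = DMSO wells and 100% = biotin wells as full block of FRET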
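Test system – NR2E3–RetCOR corepressor complex · Quantity – NR2E3 fusion 1.35 nM · Buffer or medium – Tris pH 7.5 · Incubation – Compound–protein incubation for 5 h at 4 °C · Technique – TR-FRET, Eu(K)-anti-GST donor, streptavidin-D2 acceptor, ex 340, em 617/671 nm · Evaluation – percent inhibition of 671/617 nm emission ratio versus biotin and DMSO controls · Plate – 1536-well format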
697 NFkB inh = lowers PMA/ionomycin-induced NF-kB signal in 697 B cells | 697 B-cell NF-kB luciferase reporter, 16 h | inhibition, % at 4 µM | hit rate 0.33% among 330,000; in the data active means inhibition above about 35%
Jurkat NFkB inh = inhibitors of the PMA/ionomycin-induced NF-kB reporter in Jurkat cells. PMA/ionomycin-induced NF-kB luciferase reporter, luminescence. hit rate 0.53% among 330,000. inhibition, % at 4 µM; in the data active means inhibition above about 50%
NR2E3 ag-2 = agonists of human NR2E3 nuclear receptor | AID 602229 | hit rate 0.35% among 360,000 | Q9Y5X4 | CHO-S Gal4-NCOR/VP16-NR2E3 two-hybrid, luciferase | inhibition of corepressor binding, % at 3.98 µM;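 active means inhibition above the mean of all tested compounds plus 3 SD, cut at about 70% in these data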;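 further: 0% = DMSO with NR2E3 transfected cells and 100% = cells lacking NR2E3 construct; higher means lower luciferase signal from less NR2E3 corepressor binding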
GalR3 antag = antagonists of human GalR3 | O60755 | HEK293 GalR3-CNG cAMP membrane potential fluorescence; galR3 body fused to GalR1 C-terminus | inhibition, % at 3 µM | hit rate 0.44% among 360,000;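 active means inhibition above the screen-wide average plus 3 SD, cut at about 13% in these data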;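 further: forskolin and galanin both at EC90 stimulate the cells; cAMP rise reported by CNG channel membrane potential dye signal; 0% = forskolin plus galanin with DMSO and 100% = forskolin alone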
Target sequence (O60755 1-299 limits assumed): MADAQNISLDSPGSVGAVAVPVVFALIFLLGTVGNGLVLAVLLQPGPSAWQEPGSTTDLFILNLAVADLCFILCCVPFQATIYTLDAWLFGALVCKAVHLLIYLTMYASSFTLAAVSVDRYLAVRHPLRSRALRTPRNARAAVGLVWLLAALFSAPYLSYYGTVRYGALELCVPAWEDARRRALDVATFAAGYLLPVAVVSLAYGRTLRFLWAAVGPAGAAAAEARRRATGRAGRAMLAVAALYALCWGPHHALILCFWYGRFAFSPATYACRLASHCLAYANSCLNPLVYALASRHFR
Gli-Sufu block = Gli-Sufu pathway antagonism; hit rate 0.74% among 340,000; inhibition, % at 5 µM; AID 588413; Sufu-KO-LIGHT fibroblasts, Gli luciferase reporter luminescence;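 active means inhibition above about 55%, limit read from the data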;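 further: 0% = DMSO-treated cells and 100% = wells with medium but no cells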
GalR3 conf = GalR3 (human) antagonism, confirmation; AID 652245; hit rate 59% among 1,600; shares compounds with GalR3 antag; inhibition, % at 3 µM; HEK293 GalR3 CNG cAMP biosensor, membrane potential fluorescence; galR3 fused to GalR1 carboxy tail; challenged with forskolin and galanin at EC90;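 active means inhibition above the primary screen's cutoff, the mean inhibition of all screened compounds plus 3 SD, cut at about 13% in these data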;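 further: 0% = forskolin plus galanin and 100% = forskolin alone with DMSO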
HEK-CNG parental = counter-screen for GalR3 antagonists: nonspecific agonists in parental HEK-CNG cells; shares compounds with GalR3 antag; HEK293-CNG parental cells, cAMP membrane potential fluorescence; normalised: DMSO wells 0%, forskolin wells 100%; activation, % at 3 µM; hit rate 10% among 1,600; AID 652268; in the data active means activation above about 1.3%
The depositor's hits bear a star; x = no result given. In the library only some 1.8% were active in any assay of this set; here they are far more common.

SMILES	NR2E3 ag-1	697 NFkB inh	Jurkat NFkB inh	NR2E3 ag-2	GalR3 antag	Gli-Sufu block	GalR3 conf	HEK-CNG parental
COc1cc(/C=N/NC(=O)C(=O)N2CCCCCC2)ccc1O	-1	8	9	4	4	-17	x	x
CC(C)[C@@H]1NC(=O)[C@@H]2CSCCS(=O)(=O)N2C1=O	x	x	x	x	0	x	x	x
CCCn1c2ccccc2c2nnc(SCc3[nH]c(=O)[nH]c3C(=O)CCCCC(=O)OCC)nc21	-28	-20	-9	-10	17*	-5	12	1
Cc1cc(O)cc(=O)n1-c1cccc(Br)c1	x	x	x	x	-5	x	x	x
Cc1[nH]nc(SCC(=O)N2CCCCCC2)c1[N+](=O)[O-]	2	-6	-10	-34	14*	-5	4	0
COc1cc(C(=O)Nc2cccc(S(=O)(=O)N3CCCC3)c2)cc(OC)c1C	-1	13	1	-2	14*	-5	12	1
CN1C(=O)C(CC(=O)Nc2ccc(F)cc2)N(Cc2cccs2)C1=S (stereo not drawn)	0	4	7	14	15*	2	4	-1
COc1ccccc1N(CC(=O)Nc1ccccc1C(=O)N1CCOCC1)S(C)(=O)=O	-2	1	12	-15	-6	-1	x	x
COc1ccc(C(O)c2nc3ccccc3n2C)cc1OC (stereo not drawn)	0	-28	27	40	95*	28	33*	0
O=[N+]([O-])c1ccc(N=Nc2c(Cl)cc(O)cc2Cl)cc1	-2	x	x	13	35*	24	31*	3.9*
CCc1ccc(C(=O)CSc2ncn[nH]2)cc1	-4	-9	-19	-64	54*	-9	22*	0
COc1ccccc1NS(=O)(=O)c1ccc(N/N=C/C=C/c2ccccc2[N+](=O)[O-])c([N+](=O)[O-])c1	0	-6	-11	4	-1	21	x	x
Cc1cc(C)n2nc(C(=O)NCc3ccccc3)nc2n1	2	8	8	-4	x	2	5	0
Cc1ccc(-n2c(C)cc(C(=O)NS(=O)(=O)c3ccc(C)cc3)c2C)cc1	6	5	0	14	-1	27	x	x
COc1ccc(Cn2c(SCc3cc(C)ccc3C)nc3cc(OC)c(OC)cc3c2=N)cc1	-1	-17	44	7	-5	18	x	x
O=C(NC(=S)NC(=O)c1ccccc1F)c1ccccc1F	3	8	-12	12	18*	4	5	0
Cc1nc(SCc2nc3ccccc3[nH]2)c2oc3ccc(Br)cc3c2n1	x	11	12	-17	14*	8	28*	1
COC(=O)C1=C(C)N(Cc2ccc(C(F)(F)F)cc2)C(=NCc2ccccc2C(F)(F)F)NC1c1ccc(F)cc1 (stereo not drawn)	x	x	x	x	-5	x	x	x
COc1ccc(N2C(=O)CN(Cc3cc(OC)c(OC)c(OC)c3)C2=S)cc1	-4	-23	-12	-3	14*	8	6	-1
O=C(/C=C/Nc1cccc(O)c1)c1ccccc1	0	-72	-109	-174	-2	-5	x	x
CCOc1ccccc1N1CCN(C(=O)c2ccc(OCC(=O)N3CCOCC3)c(OC)c2)CC1	0	-14	2	-8	0	1	x	x
C=CCSc1nnc(CNC(=O)c2ccc(Cl)cc2)n1CC	-3	13	3	-1	-4	5	x	x
CC1CN(c2ccc(C(=O)c3ccccc3C(=O)O)cc2[N+](=O)[O-])CC(C)O1 (stereo not drawn)	-2	4	3	10	18*	5	-1	0
N/C(=N\OC(=O)c1cccc(Cl)c1)c1cccnc1	-2	-56	-38	-84	x	-8	8	1
CCOC(=O)C(=O)Nc1ccc(OCc2ccccc2)cc1	1	-8	-8	-37	-7	1	x	x
SMILES	NR2E3 ag-1	697 NFkB inh	Jurkat NFkB inh	NR2E3 ag-2	GalR3 antag	Gli-Sufu block	GalR3 conf	HEK-CNG parental
COc1ccc(CC(=O)Nc2cccc(-c3nnc(-c4ccc(C)cc4)o3)c2)cc1OC	5	3	45	-24	2	2	x	x
Cc1ccc(NC(=O)c2ccc(CN3CCc4ccccc4C3)cc2)cc1	2	-71	-19	-42	27*	-35	104*	0
C#Cc1ccc([C@@H]2C=C(C(=O)Nc3ccccc3)O[C@H](OCC)[C@H]2CCCO)cc1	3	-5	12	-14	x	7	4	0
Cc1cc(N2CCN(c3ccc([N+](=O)[O-])c4cccnc34)CC2)c2ccccc2n1	-2	-61	22	-19	x	25	x	x
COC(=O)[C@]1(CC(C)C)NC=C(C(=O)c2ccccc2)[C@@H]1c1cccc(C(F)(F)F)c1	x	x	x	x	-7	x	x	x
CCCOc1nc2ccccc2cc1/C=C/C(=O)O	0	17	2	-12	14*	13	6	1
O=C(O)CC1(CC(=O)NCc2ccc(C(F)(F)F)cc2)CCCCC1	3	10	4	-14	2	1	x	x
Cc1cc(C)cc(N(C(=O)CCC(=O)Nc2ccccn2)C(C(=O)NC(C)C)c2ccc(O)cc2)c1 (stereo not drawn)	-1	8	-5	x	x	x	x	x
Cc1cccc(NC(=O)C2CCC(CNC(=O)[C@@H]3Cc4ccccc4CN3)CC2)c1 (stereo partly drawn)	1	-12	18	-11	-7	-20	x	x
CCOC(=O)CCc1cccc2c1CCC2=O	-2	16	5	-6	x	-3	4	1
N#Cc1ccc(CN2CCN(C(=O)CNC(=O)Cc3cccc4ccccc34)CC2)cc1	x	-15	18	12	22*	15	10	0
Cc1ccc(NC(=O)CCNS(=O)(=O)c2ccc(Br)cc2)cc1S(=O)(=O)N1CCOCC1	-1	19	8	6	-2	5	x	x
CN1CCN(CCCNC(=O)CCCOc2cc(=O)n(C)c3ccccc23)CC1	1	30	4	1	1	6	x	x
COc1cc(/C=N\n2nnnc2N)ccc1OCc1ccc(F)cc1	3	1	-30	-10	21*	-2	25*	1
CC(=O)C1=C(O)C(=O)N(Cc2ccccc2)C1c1ccc(Br)cc1 (stereo not drawn)	-2	14	3	-5	-9	21	x	x
Cc1cc(Nc2ccc(Cl)cc2)nc(NCc2ccccc2)n1	2	-19	25	0	-6	46	x	x
COc1ccc(OC[C@@H](O)CNC(=O)c2cccc3c2C(=O)c2ccc(Cl)cc2S3(=O)=O)cc1	1	-4	-12	0	78*	-1	58*	0
